Experimental data taken from ChEMBL document CHEMBL1134032, “Rational design, synthesis, and biological evaluation of rigid pyrrolidone analogues as potential inhibitors of prostate cancer cell growth” (Bioorg Med Chem Lett, 2001).

Legend:
[1] = biological target: T1, Protein kinase C epsilon type (Homo sapiens, UniProt Q02156); assay: Inhibition of [3H]-phorbol 12,13-dibutyrate (PDBu) binding to human recombinant protein kinase C epsilon
T1 sequence (Q02156 whole entry): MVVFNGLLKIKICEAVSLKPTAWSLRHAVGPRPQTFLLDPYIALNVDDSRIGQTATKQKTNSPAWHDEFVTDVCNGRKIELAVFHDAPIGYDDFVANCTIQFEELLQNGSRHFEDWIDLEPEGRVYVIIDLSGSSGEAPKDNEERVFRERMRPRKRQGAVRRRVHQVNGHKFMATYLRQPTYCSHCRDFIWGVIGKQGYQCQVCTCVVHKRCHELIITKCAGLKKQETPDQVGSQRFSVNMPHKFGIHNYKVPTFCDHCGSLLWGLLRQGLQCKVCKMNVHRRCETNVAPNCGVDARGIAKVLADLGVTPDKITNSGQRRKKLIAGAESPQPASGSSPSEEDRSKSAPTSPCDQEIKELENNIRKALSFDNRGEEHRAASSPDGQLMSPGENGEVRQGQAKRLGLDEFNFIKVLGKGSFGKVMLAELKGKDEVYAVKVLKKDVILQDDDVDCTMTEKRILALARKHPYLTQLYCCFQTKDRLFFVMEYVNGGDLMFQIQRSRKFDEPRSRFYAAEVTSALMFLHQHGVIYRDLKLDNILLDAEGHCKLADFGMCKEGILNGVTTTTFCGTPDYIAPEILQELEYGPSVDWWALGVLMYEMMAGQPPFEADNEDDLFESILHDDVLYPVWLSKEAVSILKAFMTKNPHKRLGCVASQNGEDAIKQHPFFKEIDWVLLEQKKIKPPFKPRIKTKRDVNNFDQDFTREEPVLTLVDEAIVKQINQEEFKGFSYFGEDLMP
In short: (§1)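 Competitive displacement of [3H]PDBu binding from recombinant human PKC isozymes (alpha, beta, gamma, delta, epsilon), each tested separately. Affinity is reported as Ki in nM.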

[2] = biological target: Protein kinase C delta type (Homo sapiens, UniProt Q05655); assay: Inhibition of [3H]-phorbol 12,13-dibutyrate (PDBu) binding to human recombinant protein kinase C delta; in short: as §1
[3] = biological target: Protein kinase C alpha type (Homo sapiens, UniProt P17252); assay: Inhibition of [3H]-phorbol 12,13-dibutyrate (PDBu) binding to human recombinant protein kinase C alpha; in short: as §1
[4] = biological target: Protein kinase C gamma type (Homo sapiens, UniProt P05129); assay: Inhibition of [3H]-phorbol 12,13-dibutyrate (PDBu) binding to human recombinant protein kinase C gamma; in short: as §1
[5] = biological target: Protein kinase C beta type (Homo sapiens, UniProt P05771); assay: Inhibition of [3H]-phorbol 12,13-dibutyrate (PDBu) binding to human recombinant protein kinase C beta; in short: as §1
Chain of Protein kinase C beta type (P05771 whole entry): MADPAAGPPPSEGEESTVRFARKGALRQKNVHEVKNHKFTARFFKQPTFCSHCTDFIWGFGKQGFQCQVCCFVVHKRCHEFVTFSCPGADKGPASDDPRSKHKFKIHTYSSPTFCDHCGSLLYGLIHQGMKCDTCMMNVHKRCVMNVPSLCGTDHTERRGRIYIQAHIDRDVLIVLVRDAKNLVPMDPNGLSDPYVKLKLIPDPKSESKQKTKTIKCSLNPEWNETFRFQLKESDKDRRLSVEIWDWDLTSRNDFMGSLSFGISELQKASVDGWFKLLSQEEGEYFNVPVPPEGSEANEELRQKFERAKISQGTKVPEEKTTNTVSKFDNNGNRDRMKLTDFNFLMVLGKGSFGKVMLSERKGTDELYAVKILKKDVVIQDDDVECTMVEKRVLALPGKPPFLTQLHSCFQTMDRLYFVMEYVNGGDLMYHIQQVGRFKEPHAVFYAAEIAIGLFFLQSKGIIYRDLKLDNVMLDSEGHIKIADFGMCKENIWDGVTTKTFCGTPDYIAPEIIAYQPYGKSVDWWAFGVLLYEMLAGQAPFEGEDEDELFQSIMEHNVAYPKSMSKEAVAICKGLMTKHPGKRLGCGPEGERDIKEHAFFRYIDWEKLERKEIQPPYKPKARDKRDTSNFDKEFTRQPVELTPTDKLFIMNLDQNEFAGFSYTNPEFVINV

Chain of Protein kinase C delta type (Q05655 whole entry): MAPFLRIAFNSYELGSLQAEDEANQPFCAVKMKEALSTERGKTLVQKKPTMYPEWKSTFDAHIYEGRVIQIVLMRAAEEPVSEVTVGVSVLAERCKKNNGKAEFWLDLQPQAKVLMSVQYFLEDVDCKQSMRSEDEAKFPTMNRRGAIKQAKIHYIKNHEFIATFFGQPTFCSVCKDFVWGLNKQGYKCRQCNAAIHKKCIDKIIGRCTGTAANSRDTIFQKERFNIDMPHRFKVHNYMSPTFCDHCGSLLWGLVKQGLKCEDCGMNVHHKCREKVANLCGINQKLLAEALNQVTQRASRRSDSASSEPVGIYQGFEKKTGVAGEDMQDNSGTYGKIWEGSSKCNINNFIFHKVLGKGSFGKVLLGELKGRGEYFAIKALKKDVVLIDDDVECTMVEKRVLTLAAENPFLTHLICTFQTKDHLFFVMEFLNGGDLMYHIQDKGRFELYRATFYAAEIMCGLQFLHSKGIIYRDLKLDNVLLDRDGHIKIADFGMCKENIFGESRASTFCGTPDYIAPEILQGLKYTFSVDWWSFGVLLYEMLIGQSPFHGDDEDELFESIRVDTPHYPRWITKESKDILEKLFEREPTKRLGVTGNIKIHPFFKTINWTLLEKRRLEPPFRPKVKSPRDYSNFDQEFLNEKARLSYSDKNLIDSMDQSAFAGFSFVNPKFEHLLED

CCCCCCCCC#Cc1ccc2c(c1)[C@](C)(C(C)C)[C@H]1C(=O)N[C@H](CO)[C@@H]21
Ki [1]: 469 nM | Ki [2]: 1630 nM | Ki [3]: 580 nM | Ki [4]: 279 nM

CCCCCCCCC#Cc1ccc2c(c1)C[C@@H](CO)NC(=O)[C@H](C(C)C)N2C
Ki [1]: 40 nM | Ki [2]: 114 nM | Ki [3]: 23 nM | Ki [5]: 70 nM | Ki [4]: 43 nM

CCCCCCCCCCCCCC(=O)O[C@@H]1[C@@H](C)[C@@]2(O)[C@@H](C=C(CO)C[C@]3(O)C(=O)C(C)=C[C@@H]23)[C@@H]2C(C)(C)[C@]12OC(C)=O [PHORBOL MYRISTATE ACETATE]
Ki [1]: 0.45 nM | Ki [2]: 0.8 nM | Ki [5]: 1.8 nM | Ki [4]: 4.9 nM
